Results: paper PMC4714695 (Cancer Science, 2015)
Entries after “also recorded” stand apart in the source; their conditions may differ.

Experiments:
[1] = tested on: Japanese patients with acute myeloid leukemia; assay: Phase I 3 + 3 dose escalation: dose-limiting toxicities and MTD; assay type: in vivo, human
Procedure, shortened: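 Open-label 3 + 3 escalation at 350, 400 and 450 mg (highest planned level), by 2-h IV infusion on days 1 and 15 of 28-day cycles; patients hospitalized in cycle 1. DLT: treatment-related CTCAE grade ≥3 non-hematologic AE in cycle 1. Exceptions: untreated nausea/vomiting, treatable grade 3 diarrhea, grade 3 febrile neutropenia or infection, lab abnormalities resolving within 5 days, grade 3 tumor lysis syndrome.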

PLK2 = conditions: compared with PLK1; cited from earlier work
[2] = tested on: more than 50 unrelated kinases; conditions: more than 50 kinases tested; cited from earlier work
[3] = tested on: Japanese patients with acute myeloid leukemia; assay: Adverse events graded by CTCAE version 3.0; assay type: in vivo, human; conditions: for Blood creatinine increased, all grades, patients / Decreased appetite, all grades, patients / Decreased appetite, grade 3, patients / Epistaxis, all grades, patients / Fatigue, all grades, patients / Febrile neutropenia, all grades, patients / Febrile neutropenia, grade 3, patients / Hyperuricemia, all grades, patients / Hypoalbuminemia, all grades, patients / Hypokalemia, all grades, patients / Hypokalemia, grade 3, patients / Infection, all grades, patients / Infection, grade 3, patients / Nausea, all grades, patients / Neutropenia, all grades, patients / Neutropenia, grade 4, patients / Pyrexia, all grades, patients / Sepsis, all grades, patients / Sepsis, grade 3, patients / Stomatitis, all grades, patients / Vomiting, all grades, patients / Rash, all grades, patients / Hypokalemia, grade 4, patients: irrespective of relationship
Procedure, shortened: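 Adults with relapsed/refractory or untreated AML unfit for standard induction, ECOG ≤2. Test compound given as a 2-h IV drip infusion on days 1 and 15 of 28-day cycles, at 350, 400 or 450 mg per administration. AEs from all cycles graded by CTCAE v3.0 and tabulated per dose cohort by MedDRA system organ class, preferred term and grade, with drug causality assigned. Safety cut-off 6 June 2014.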

PLK3 = conditions: compared with PLK1; cited from earlier work
PLK1 = conditions: cited from earlier work
[4] = 450 mg, day 29 (cycle 2, day 1)
[5] = all cohorts (N = 19), all grades
[6] = all cohorts (N = 19), all treatment cycles

Compound: CC[C@@H]1C(=O)N(C)c2cnc(Nc3ccc(C(=O)N[C@H]4CC[C@H](N5CCN(CC6CC6)CC5)CC4)cc3OC)nc2N1C(C)C [Volasertib]
- DLT in cycle 1 ([1]; 350 mg cohort): No DLT were reported
- DLT in cycle 1 ([1]; 400 mg cohort): No DLT were reported
- Patients with DLT in cycle 1 ([1]; 450 mg cohort 3, 6 evaluable patients): 1
- DLT observed (type) ([1]; 450 mg cohort 3, cycle 1): grade 4 abnormal liver function test; also recorded: reversible grade 4 liver function test abnormality
- Day on which the patient was considered recovered from the DLT ([1]; 450 mg, reduced to 400 mg in cycle 2): 38 days
- Total bilirubin in the patient with DLT ([1]; 450 mg, day 9 of cycle 1, reference 0.3–1.2 mg/dL): 1.1 mg/dL
- ALT in the patient with DLT ([1]; 450 mg, day 9 of cycle 1, reference 6–30 IU/L): 116 IU/L
- AST in the patient with DLT ([1]; 450 mg, day 9 of cycle 1, reference 13–33 IU/L): 131 IU/L
- ALT in the patient with DLT ([1]; 450 mg, day 11 of cycle 1): 711 IU/L
- AST in the patient with DLT ([1]; 450 mg, day 11 of cycle 1): 764 IU/L
- Total bilirubin in the patient with DLT ([1]; 450 mg, day 11 of cycle 1): 2.6 mg/dL
- ALT in the patient with DLT ([1]; 450 mg, day 16): 450 IU/L
- AST in the patient with DLT ([1]; 450 mg, day 16): 156 IU/L
- Total bilirubin in the patient with DLT ([1]; 450 mg, day 16): 3.8 mg/dL
- ALT in the patient with DLT [1, 4]: 38 IU/L
- AST in the patient with DLT [1, 4]: 15 IU/L
- Total bilirubin in the patient with DLT [1, 4]: 1.0 mg/dL
- Maximum tolerated dose (MTD) ([1]; intravenous 2-h infusion on days 1 and 15 of 28-day cycles): 450 mg
- Inhibition of PLK2 (PLK2): to a lesser extent
- Inhibition of unrelated kinases [2]: does not inhibit
- Blood creatinine increased, all grades, patients ([3]; 350 mg (n = 7)): 1 n
- Decreased appetite, all grades, patients ([3]; 350 mg (n = 7)): 5 n
- Decreased appetite, grade 3, patients ([3]; 350 mg (n = 7)): 1 n
- Epistaxis, all grades, patients ([3]; 350 mg (n = 7)): 1 n
- Fatigue, all grades, patients ([3]; 350 mg (n = 7)): 1 n
- Febrile neutropenia, all grades, patients ([3]; 350 mg (n = 7)): 5 n
- Febrile neutropenia, grade 3, patients ([3]; 350 mg (n = 7)): 5 n
- Hyperuricemia, all grades, patients ([3]; 350 mg (n = 7)): 3 n
- Hypoalbuminemia, all grades, patients ([3]; 350 mg (n = 7)): 2 n
- Hypokalemia, all grades, patients ([3]; 350 mg (n = 7)): 3 n
- Hypokalemia, grade 3, patients ([3]; 350 mg (n = 7)): 1 n
- Infection, all grades, patients ([3]; 350 mg (n = 7)): 2 n
- Infection, grade 3, patients ([3]; 350 mg (n = 7)): 2 n
- Nausea, all grades, patients ([3]; 350 mg (n = 7)): 1 n
- Neutropenia, all grades, patients ([3]; 350 mg (n = 7)): 1 n
- Neutropenia, grade 4, patients ([3]; 350 mg (n = 7)): 1 n
- Pyrexia, all grades, patients ([3]; 350 mg (n = 7)): 2 n
- Sepsis, all grades, patients ([3]; 350 mg (n = 7)): 2 n
- Sepsis, grade 3, patients ([3]; 350 mg (n = 7)): 2 n
- Stomatitis, all grades, patients ([3]; 350 mg (n = 7)): 2 n
- Vomiting, all grades, patients ([3]; 350 mg (n = 7)): 1 n
- Patients reporting grade 4 AE ([3]; 350 mg cohort 1, neutropenia and thrombocytopenia): one of seven patients
- Blood creatinine increased, all grades, patients ([3]; 400 mg (n = 4)): 2 n
- Decreased appetite, all grades, patients ([3]; 400 mg (n = 4)): 1 n
- Epistaxis, all grades, patients ([3]; 400 mg (n = 4)): 2 n
- Fatigue, all grades, patients ([3]; 400 mg (n = 4)): 3 n
- Febrile neutropenia, all grades, patients ([3]; 400 mg (n = 4)): 3 n
- Febrile neutropenia, grade 3, patients ([3]; 400 mg (n = 4)): 3 n
- Nausea, all grades, patients ([3]; 400 mg (n = 4)): 2 n
- Neutropenia, all grades, patients ([3]; 400 mg (n = 4)): 1 n
- Neutropenia, grade 4, patients ([3]; 400 mg (n = 4)): 1 n
- Rash, all grades, patients ([3]; 400 mg (n = 4)): 4 n
- Sepsis, all grades, patients ([3]; 400 mg (n = 4)): 1 n
- Sepsis, grade 3, patients ([3]; 400 mg (n = 4)): 1 n
- Stomatitis, all grades, patients ([3]; 400 mg (n = 4)): 1 n
- Vomiting, all grades, patients ([3]; 400 mg (n = 4)): 1 n
- Patients reporting grade 4 AE ([3]; 400 mg cohort 2, neutropenia and thrombocytopenia): two of four patients
- Decreased appetite, all grades, patients ([3]; 450 mg (n = 8)): 2 n
- Decreased appetite, grade 3, patients ([3]; 450 mg (n = 8)): 2 n
- Epistaxis, all grades, patients ([3]; 450 mg (n = 8)): 2 n
- Fatigue, all grades, patients ([3]; 450 mg (n = 8)): 1 n
- Febrile neutropenia, all grades, patients ([3]; 450 mg (n = 8)): 7 n
- Febrile neutropenia, grade 3, patients ([3]; 450 mg (n = 8)): 6 n
- Hypoalbuminemia, all grades, patients ([3]; 450 mg (n = 8)): 1 n
- Hypokalemia, all grades, patients ([3]; 450 mg (n = 8)): 2 n
- Hypokalemia, grade 4, patients ([3]; 450 mg (n = 8)): 1 n
- Infection, all grades, patients ([3]; 450 mg (n = 8)): 1 n
- Nausea, all grades, patients ([3]; 450 mg (n = 8)): 4 n
- Neutropenia, all grades, patients ([3]; 450 mg (n = 8)): 1 n
- Neutropenia, grade 4, patients ([3]; 450 mg (n = 8)): 1 n
- Pyrexia, all grades, patients ([3]; 450 mg (n = 8)): 2 n
- Rash, all grades, patients ([3]; 450 mg (n = 8)): 3 n
- Sepsis, all grades, patients ([3]; 450 mg (n = 8)): 2 n
- Sepsis, grade 3, patients ([3]; 450 mg (n = 8)): 2 n
- Stomatitis, all grades, patients ([3]; 450 mg (n = 8)): 2 n
- Vomiting, all grades, patients ([3]; 450 mg (n = 8)): 2 n
- Patients reporting grade 4 AE ([3]; 450 mg cohort 3, neutropenia, hypokalemia and abnormal liver function test): three of eight patients
- Blood creatinine increased, all grades, patients ([3]; Total (N = 19)): 3 n
- Decreased appetite, all grades, patients ([3]; Total (N = 19)): 8 n
- Decreased appetite, grade 3, patients ([3]; Total (N = 19)): 3 n
- Epistaxis, all grades, patients ([3]; Total (N = 19)): 5 n
- Fatigue, all grades, patients ([3]; Total (N = 19)): 5 n
- Febrile neutropenia, all grades, patients ([3]; Total (N = 19)): 15 n
- Febrile neutropenia, grade 3, patients ([3]; Total (N = 19)): 14 n
- Hyperuricemia, all grades, patients ([3]; Total (N = 19)): 3 n
- Hypoalbuminemia, all grades, patients ([3]; Total (N = 19)): 3 n
- Hypokalemia, all grades, patients ([3]; Total (N = 19)): 5 n
- Hypokalemia, grade 3, patients ([3]; Total (N = 19)): 1 n
- Hypokalemia, grade 4, patients ([3]; Total (N = 19)): 1 n
- Infection, all grades, patients ([3]; Total (N = 19)): 3 n
- Infection, grade 3, patients ([3]; Total (N = 19)): 2 n
- Nausea, all grades, patients ([3]; Total (N = 19)): 7 n
- Neutropenia, all grades, patients ([3]; Total (N = 19)): 3 n
- Neutropenia, grade 4, patients ([3]; Total (N = 19)): 3 n
- Pyrexia, all grades, patients ([3]; Total (N = 19)): 4 n
- Rash, all grades, patients ([3]; Total (N = 19)): 7 n
- Sepsis, all grades, patients ([3]; Total (N = 19)): 5 n
- Sepsis, grade 3, patients ([3]; Total (N = 19)): 5 n
- Stomatitis, all grades, patients ([3]; Total (N = 19)): 5 n
- Vomiting, all grades, patients ([3]; Total (N = 19)): 4 n
- Decreased appetite, frequency [3, 5]: 42.1%
- Epistaxis, frequency [3, 5]: 26.3%
- Fatigue, frequency [3, 5]: 26.3%
- Febrile neutropenia, frequency [3, 5]: 78.9%
- Hypokalemia, frequency [3, 5]: 26.3%
- Nausea, frequency [3, 5]: 36.8%
- Pyrexia, frequency [3, 5]: 21.1%
- Rash, frequency [3, 5]: 36.8%
- Sepsis, frequency [3, 5]: 26.3%
- Stomatitis, frequency [3, 5]: 26.3%
- Vomiting, frequency [3, 5]: 21.1%
- Patients reporting CTCAE of grade ≥3 [3, 6]: 94.7%
- Patients reporting at least one AE irrespective of cause [3, 6]: 19 patients
- Patients reporting at least one drug-related AE [3, 6]: 19 patients
- Inhibition of PLK3 (PLK3): to a lesser extent
- Inhibition of PLK1 (PLK1): selectively inhibit
